Consider 96 compounds from ChEMBL document CHEMBL4513216, “Probing the Open Global Health Chemical Diversity Library for Multistage-Active Starting Points for Next-Generation Antimalarials” (ACS Infect Dis, 2020).

The nature of this series: Toxicity liver stage against HepG2, at 10uM. The series is classed as cell-based. Set-up: test concentration 10 uM, cell line HepG2-A16-CD81EGFP. Conditions: human, HepG2-A16-CD81EGFP cells; read-out: INHIBITION
In a few lines:
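Uninfected HepG2-A16-CD81EGFP cells, 3 × 10^3 per well, 1536-well, plated on prespotted compound at 10 μM final, parasite-free screening media added to match infected plates; puromycin 10 μM positive, DMSO 0.5% negative; run in parallel with 48 h PbLuc assay at 37 °C, 5% CO2; viability by CellTiter-Glo luminescence, normalized to controls.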
In the case of `NC(CC1CCCCC1)c1ccccc1` (stereo unspecified), the cytotoxicity at 10 µM was -4.8%.
Turning to `O=C(NC[C@H]1OC[C@@H](NC2COC2)[C@@H]1O)c1ccccc1`, the cytotoxicity at 10 µM was -1.05%.
The same measure for `Cc1ccc2c(c1)nc1n2[C@@H](CNC(=O)c2cccnc2)COC1`: 5.29%; for `Cc1ccc(CN2CC[C@H](c3nnc(COc4ccc(F)cc4)o3)C2)o1`: 5.2%; for `CCCC(=O)n1ccn(S(=O)(=O)c2ccc(C)cc2)c1=O`: 8.08%.
The same measure for `COc1ccc(C2CCCCCN2Cc2cn(C)nc2C)cc1` (stereo unspecified): -4.96%.
The same measure for `COc1ccc2c(c1)OC1(CCN(Cc3ccccc3C)CC1)CC2=O`: 6.52%.
`CN1C(=O)C2(CC(=O)Nc3c2cnn3C(C)(C)C)c2c(Cl)cccc21` (stereo unspecified): the cytotoxicity at 10 µM was 3.41%.
To `Cn1c(CN2CCOCC2)cc(=O)c(O)c1CN1CCOCC1` belongs -5.61%; to `O=C(CN1C(=O)CCC1=O)NCC1(O)CCc2ccccc21` (stereo unspecified), -15.7%; to `CC(C)Nc1nc2c(c(NC3CC3)n1)CN(C(=O)c1ccncc1)CC2`, -2.29%.
The same measure for `CS(=O)(=O)N1C[C@H]2CCC[C@@]2(COCC2CCOCC2)C1`: -0.173%; for `O=C(c1nc2c(s1)CCCN2C(=O)C1CC1)N1CCCC1`: 7.02%.
For the compound `CS(=O)(=O)N1CCOC2(CCN(c3nccs3)CC2)c2ccccc21`, the cytotoxicity at 10 µM is 1.18%.
The same measure for `COCCNC(=O)C1CN(Cc2ccsc2)Cc2ccnn2C1` (stereo unspecified): -6.07%; for `CNC(=O)[C@@]12CCC3(CCN(S(=O)(=O)C4CC4)CC3)[C@@H]1CN(C(C)=O)C2`: -0.201%; for `O=C(Cc1ccsc1)N1CCn2cc(Cn3cncn3)nc2C1`: -142%.
To `COc1cccc(C2CC(=O)Nc3nc(N)sc32)c1OC` (stereo unspecified) belongs 3.74%.
With `Cc1csc([C@@H]2C[C@@H]3CCN(C(=O)c4cc(C)on4)C[C@H]3O2)n1`, the cytotoxicity at 10 µM worked out at 4.88%.
To `CCN(CC)c1nc(Nc2cccc(C(=O)O)c2)nc2ccccc12` belongs 12%.
To `CN1CCN(C(=O)c2[nH]nnc2Nc2ccccc2F)CC1` belongs 1.36%.
For the compound `Cc1nn(C)c(C)c1NC(=O)CCn1ncc2c(C)cccc21`, the cytotoxicity at 10 µM was -10.8%.
`COCCC(=O)NCc1ccc(-c2ccccc2C(=O)O)cn1`: the cytotoxicity at 10 µM was found to be 1.92%.
The same measure for `Fc1cccc(CN2CCC[C@H](Cn3nnc(-c4ccccn4)n3)C2)c1`: 3.44%; for `CO[C@@H]1CC[C@@H](NC(=O)CCc2ccc(Cl)cc2)[C@H]1O`: 3.84%; for `Cc1ncoc1C(=O)N1CCCC(c2ccc3c(N)nn(C)c3n2)C1` (stereo unspecified): 2.76%.
To `Cc1cc(N(C)Cc2ncc(-c3ccccc3C(=O)O)s2)ncn1` belongs -0.241%; to `Cc1cc(C(F)F)nn1C(C)C(=O)NCc1nccn1C` (stereo unspecified), 4.86%; to `CC(C)C(=O)N1CCCC([C@@H]2C[C@H](C(F)F)n3ncnc3N2)C1` (stereo partly specified), -3.41%.
To `CO[C@H]1CCN(C(=O)c2ccc3[nH]nnc3c2)C[C@@]12CCCO2` belongs -5.38%.
As for `Cc1ccnc(C2CCN(C(=O)CCn3ncc4ccccc43)C2)n1` (stereo unspecified), the cytotoxicity at 10 µM is -22.3%.
`CCn1cc(CN2CCN(CC(O)c3ccc(C)cc3C)CC2)cn1` (stereo unspecified): the cytotoxicity at 10 µM was -24.6%.
As for `c1ccc(-c2cc(CNCCN3CCOCC3)c3nnnn3c2)cc1`, the cytotoxicity at 10 µM was -17.6%.
For the compound `c1ccc(CN2CCC(c3nccnc3-n3ccnc3)CC2)cc1`, the cytotoxicity at 10 µM is -19.6%.
Regarding `Cc1cncc(C(=O)N[C@@H]2CC[C@@H](N3CCOCC3)[C@@H]2O)c1`, the cytotoxicity at 10 µM came to 0.331%.
As to `CNC(=O)c1cccc(C2CNCCN2C(=O)C2CCNCC2)c1` (stereo unspecified), the cytotoxicity at 10 µM is -2.39%.
Turning to `O=C(c1ccc(Cl)cc1)N1CCC(N2CCNC2=O)CC1`, the cytotoxicity at 10 µM is 12.6%.
With `CC(C)(NC(=O)NCc1cccc(Br)c1)C(=O)O`, the cytotoxicity at 10 µM is 9.13%.
With `Cc1noc(C)c1NC(=O)CCn1cc(Br)ccc1=O`, the cytotoxicity at 10 µM is 7.07%.
`COC(=O)C1(NCC(=O)Nc2cc(C)ccc2OC)CCCCC1`: the cytotoxicity at 10 µM amounted to 4.02%.
Consider `CC(Cn1ccnc1)NC(=O)NCCN1CCCCCC1=O` (stereo unspecified), for which the cytotoxicity at 10 µM was -1.26%.
As for `Cc1cnn(CC(=O)N(CC2CN(C)CCO2)c2nccs2)c1` (stereo unspecified), the cytotoxicity at 10 µM amounted to 1.79%.
`CC(C)c1nc(C2CCCN2C(=O)c2ccc3nncn3c2)no1` (stereo unspecified): the cytotoxicity at 10 µM is -10.3%.
To `COc1cc(C(=O)NS(=O)(=O)c2cncc(Br)c2)cc(Cl)c1OC` belongs -2.21%; to `CC(C)c1cc(NC(=O)CN2CCCC(Cn3cncn3)C2)on1` (stereo unspecified), 14%.
The same measure for `Cc1cnc(C(C)(C)NC(=O)NCc2ccc(C#N)cc2F)s1`: 15.1%.
To `CC(C)N(C)Cc1ccccc1CNc1ccc2nncn2n1` belongs 0.425%; to `CSCc1cc(F)ccc1CNCc1cccc(O)c1`, -3.58%.
Regarding `Cn1cnnc1C1CCCN(C(=O)c2cc(C3CC3)on2)C1` (stereo unspecified), the cytotoxicity at 10 µM was 5.14%.
Consider `Cc1nn(C)c(N(C)C)c1CNC1CCCCNC1=O` (stereo unspecified), for which the cytotoxicity at 10 µM came out at 7.76%.
To `O=C(Nc1ccccc1Cn1cccn1)N1CCC(N2CCCC2)C1` (stereo unspecified) belongs 2.06%; to `CCN(CC)C(=O)C1CCN(c2ccc(Cl)cc2C#N)CC1`, 12.2%.
For the compound `CC(=O)c1ccc(-n2c(C)cn(CCC#N)c2=O)cc1`, the cytotoxicity at 10 µM was 19.3%.
To `CC(C)OCCCNC(=O)CSc1nnc(OC(C)C)s1` belongs -5.89%; to `Cc1ccc(C(C)NC(=O)Cc2c(C)nc3c(c2C)c(=O)[nH]n3C)o1` (stereo unspecified), -16.3%; to `O=C(Nc1cccc(CN2CCOC2=O)c1)N1CCOCC1`, -8.6%.
As to `CCCN(C)c1ncc2c(n1)N(C)CCN(CC1CC1)C2=O`, the cytotoxicity at 10 µM was -5.69%.
To `Cc1cc(CN2CCC=C(CN(C)C(=O)c3ccco3)C2)no1` belongs 6.65%.
The same measure for `CNc1ncccc1CN1CCN(c2cc(NC3CC3)nc(N)n2)CC1`: -6.58%.
To `CCC(C)N(Cc1ccc(C)cc1)Cc1c[nH]c(C)n1` (stereo unspecified) belongs 7.87%; to `O=C(NC1CC(=O)N(C2Cc3ccccc3C2)C1)c1ccsc1` (stereo unspecified), -1.98%.
In the case of `O=C(O)C1(Cc2ccccc2Cl)CCN(c2ncccn2)CC1`, the cytotoxicity at 10 µM turned out to be 7.04%.
To `CCn1c(CN(C)C)nnc1C1CCN(Cc2ccc(Cl)c(F)c2)CC1` belongs 3.73%.
In the case of `c1cc(-c2cnccn2)cc(-c2ccn(CCN3CCCCC3)n2)c1`, the cytotoxicity at 10 µM is -4.54%.
On to `Cn1nc(C2CC2)c2c1NC(=O)CC2c1ccc(CN2CCCCC2)s1` (stereo unspecified), for which the cytotoxicity at 10 µM is -6.37%.
The same measure for `Cn1c(CO)nnc1CC1CCN(Cc2ccc(C#N)cc2)CC1`: 4.98%; for `OC1CCCOC12CCN(c1ncccn1)CC2` (stereo unspecified): 3.73%; for `CN1CCN(C2CCOCC2)CC12CCC(=O)N(CC1CC1)CC2` (stereo unspecified): -1.93%.
For the compound `O=C(Cc1ccc(F)cc1Cl)N1C[C@@H](CN2CCC(O)CC2)[C@@H](CO)C1`, the cytotoxicity at 10 µM was 9.32%.
To `COc1cc(C)ccc1OCc1nc(C(=O)N2CCC(C)CC2)co1` belongs -45%.
To `Cc1cc(C)nc(CCNC(=O)C(c2ccc(F)cc2)N(C)C)n1` (stereo unspecified) belongs -40.1%.
On to `Cc1nc(CN2CCC(C(=O)O)(n3ccc(-c4ccco4)n3)CC2)co1`, for which the cytotoxicity at 10 µM is -12.1%.
For the compound `CCS(=O)(=O)N1CCC(c2nnc(Cn3cccn3)n2C2CC2)CC1`, the cytotoxicity at 10 µM is -14.2%.
The same measure for `COc1ccccc1-c1cc(C(F)(F)F)c2c(C)nn(CC(=O)O)c2n1`: 5.25%.
The same measure for `CS(=O)(=O)NC1CCN(C(=O)NCCc2ccccn2)CC1`: -14.4%.
Take `CCCNC(=O)NC(=O)CN1CCN(Cc2nccn2CC)CC1`: the cytotoxicity at 10 µM is -14.3%.
In the case of `CCn1cc(NC(=O)C2CCN(CCOC(C)C)CC2)cn1`, the cytotoxicity at 10 µM is -5.4%.
The same measure for `CN(C)CC1CN(c2ccc(C#N)cn2)CCO1` (stereo unspecified): -4.67%; for `COCCc1noc(CN2CCCCC2Cn2cc(C)cn2)n1` (stereo unspecified): -8.54%; for `Cc1nn(C)c(C)c1C1CCCN1Cc1cccc(C(N)=O)c1` (stereo unspecified): -10.2%.
Consider `CC(O)CN1CCN(C(=O)c2cccn2Cc2ccncc2)CC1` (stereo unspecified), for which the cytotoxicity at 10 µM was -10.9%.
The same measure for `Cc1nc(C)n(CC2CCCN(c3ncnc4[nH]ccc34)C2)n1` (stereo unspecified): 12.8%; for `O=C(NCCc1cccc(F)c1)NCC(O)c1cccc(F)c1` (stereo unspecified): -13.1%; for `COc1ccc(CCC(=O)Nc2cccnc2N2CCCC2)cc1Br`: 1.06%.
For `c1ncn(CC2CN(CC3CCCC3)CCO2)n1` (stereo unspecified), the cytotoxicity at 10 µM came to 4.93%.
Regarding `FC(F)CNc1cnc(C2CCCN2)cn1` (stereo unspecified), the cytotoxicity at 10 µM is 0.865%.
With `O=c1ccc2c(n1CC1CCOCC1)CCN(Cc1ccoc1)CC2`, the cytotoxicity at 10 µM was -128%.
To `COc1cc(COCC2CCN(Cc3cccnc3)CC2)cc(OC)c1` belongs 0%; to `O=C1CC2(CCN(Cc3cccnc3)C2)CN1c1cncnc1` (stereo unspecified), -65.7%.
Regarding `Cc1ccc(C(=O)N2CCn3cc(CN(C)Cc4ccco4)nc3C2)o1`, the cytotoxicity at 10 µM worked out at 12.4%.
The same measure for `Cn1cc(C(=O)N2CC[C@@H]3[C@@H]2CCN3Cc2ccccc2)cn1`: -69.8%; for `Cc1cccc(CN2CC3(CCN(C4CCOC4)CC3)OCC2=O)n1` (stereo unspecified): -2.92%; for `Cc1cc(CCC(=O)Nc2nncs2)nc(C2CCCN2)n1` (stereo unspecified): -28%.
To `COCCC(=O)NCCn1nc(C2CCNC2)c2cccnc21` (stereo unspecified) belongs -16.5%; to `CN1CC(=O)N(c2cccc(F)c2)CC12CCN(S(=O)(=O)C1CC1)C2` (stereo unspecified), -71.8%.
`CS(=O)(=O)CCC(=O)N1C[C@H]2CC[C@@H](C1)N(Cc1ccccn1)C2=O`: the cytotoxicity at 10 µM is 7.23%.
